Data from ChEMBL document CHEMBL1154452, “First synthesis of novel spin-labeled derivatives of camptothecin as potential antineoplastic agents” (Eur J Med Chem, 2008).

Columns and labels:
[1] = Stability in human plasma assessed as level of lactone form of compound after 4 hrs by HPLC; format: ADME, cell-free; conditions: read-out: Activity
In short: (§1)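 Incubated in plasma at 37 °C; aliquots taken at 2, 4, 6, 8 and 24 h. Protein precipitated with cold acetonitrile (-20 °C) and removed by centrifugation. Supernatant stored at -20 °C, then analysed by C-18 HPLC (methanol/water/0.1% acetic acid) with detection at 254 nm. Percent lactone = lactone level at each time point relative to t = 0 h.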

T-24 = assay: Growth inhibition of human T24 cells after 4 days by MTT assay; format: functional; design: concentration or dose not given beside the values
In short: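 After 4 days, MTT (5 mg/mL solution) added, 4 h further incubation, formazan dissolved in DMSO, absorbance read at 570 nm. Survival expressed as percent of untreated control wells; inhibition rates derived.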

[2] = Stability in human plasma assessed as level of lactone form of compound after 8 hrs by HPLC; format: ADME, cell-free; conditions: read-out: Activity; in short: as §1
[3] = Stability in human plasma assessed as level of lactone form of compound after 6 hrs by HPLC; format: ADME, cell-free; conditions: read-out: Activity; in short: as §1
[4] = Stability in human plasma assessed as level of lactone form of compound after 24 hrs by HPLC; format: ADME, cell-free; conditions: read-out: Activity; in short: as §1
[5] = Stability in mouse plasma assessed as level of lactone form of compound after 2 hrs by HPLC; format: ADME, cell-free; conditions: read-out: Activity; in short: as §1
[6] = Stability in mouse plasma assessed as level of lactone form of compound after 6 hrs by HPLC; format: ADME, cell-free; conditions: read-out: Activity; in short: as §1
[7] = Stability in mouse plasma assessed as level of lactone form of compound after 8 hrs by HPLC; format: ADME, cell-free; conditions: read-out: Activity; in short: as §1
[8] = Stability in mouse plasma assessed as level of lactone form of compound after 24 hrs by HPLC; format: ADME, cell-free; conditions: read-out: Activity; in short: as §1
[9] = Stability in mouse plasma assessed as level of lactone form of compound after 4 hrs by HPLC; format: ADME, cell-free; conditions: read-out: Activity; in short: as §1
[10] = Stability in human plasma assessed as level of lactone form of compound after 2 hrs by HPLC; format: ADME, cell-free; conditions: read-out: Activity; in short: as §1

| SMILES | remaining at 4 h [1] [%] | inhibition (INH) (T-24) [%] | remaining at 8 h [2] [%] | remaining at 6 h [3] [%] | remaining at 24 h [4] [%] | remaining at 2 h [5] [%] | remaining at 6 h [6] [%] | remaining at 8 h [7] [%] | remaining at 24 h [8] [%] | remaining at 4 h [9] [%] | remaining at 2 h [10] [%] |
| --- | --- | --- | --- | --- | --- | --- | --- | --- | --- | --- | --- |
| CC[C@@]1(OC(=O)CNC(=O)C2=CC(C)(C)N(O)C2(C)C)C(=O)OCc2c1cc1n(c2=O)Cc2cc3ccccc3nc2-1 | 65.2 | 34.5 | 34.4 | 56.1 | 7.8 | 76.3 | 43.9 | 31.8 | 10.8 | 57.6 | 78.7 |
| CC[C@@]1(OC(=O)[C@H](CC(C)C)NC(=O)C2=CC(C)(C)N(O)C2(C)C)C(=O)OCc2c1cc1n(c2=O)Cc2cc3ccccc3nc2-1 |  | 16.4 |  |  |  |  |  |  |  |  |  |
| CC[C@@]1(OC(=O)[C@H](C)NC(=O)C2=CC(C)(C)N(O)C2(C)C)C(=O)OCc2c1cc1n(c2=O)Cc2cc3ccccc3nc2-1 |  | 25.9 |  |  |  |  |  |  |  |  |  |
| CC[C@@]1(OC(=O)[C@H](Cc2ccccc2)NC(=O)C2=CC(C)(C)N(O)C2(C)C)C(=O)OCc2c1cc1n(c2=O)Cc2cc3ccccc3nc2-1 |  | 26.4 |  |  |  |  |  |  |  |  |  |
| CC[C@@]1(OC(=O)[C@H](CCSC)NC(=O)C2=CC(C)(C)N(O)C2(C)C)C(=O)OCc2c1cc1n(c2=O)Cc2cc3ccccc3nc2-1 |  | 25.5 |  |  |  |  |  |  |  |  |  |
| CC[C@@]1(O)C(=O)OCc2c1cc1n(c2=O)Cc2cc3ccccc3nc2-1 [CAMPTOTHECIN] | 28.4 | 15.4 | 14.6 | 19.4 | 3.8 | 55.1 | 24.5 | 10.9 | 5.3 | 40.5 | 61.4 |
| CCc1c2c(nc3ccc(OC(=O)N4CCC(N5CCCCC5)CC4)cc13)-c1cc3c(c(=O)n1C2)COC(=O)[C@]3(O)CC [IRINOTECAN] |  | 23.8 |  |  |  |  |  |  |  |  |  |
